# Data reported in ChEMBL document CHEMBL4627381, “Licochalcone A Selectively Resensitizes ABCG2-Overexpressing Multidrug-Resistant Cancer Cells to Chemotherapeutic Drugs” (J Nat Prod, 2020).
# Activity calls are given as the source filed them. The rule behind the calls is not given here.
# Tests used:
# [1] = tested on: NCI-H460; assay: Cytotoxicity against human H460 cells after 72 hrs by MTT assay; type: functional, cell-based; conditions: NCI-H460, 72 h
# Summary of the method: (§1)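 Cells seeded at 5000/well, allowed 24 h, then exposed to a concentration series for 72 h at 37 °C in DMSO vehicle (up to 0.5% v/v). HEK293 lines were read with CCK-8 and cancer lines with MTT. IC50 was taken from fitted dose-response curves over at least three independent experiments. Lines were kept drug-free for 7 days before assay.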
# [2] = target: T1, Broad substrate specificity ATP-binding cassette transporter ABCG2 (Homo sapiens, UniProt Q9UNQ0); assay: Reversal of human ABCG2-mediated multidrug resistance in HEK293/R482 cells assessed as potentiation of mitoxantrone-induced cytotoxicity after 72 hrs by CCK8 assay; type: cell-based
# T1 sequence (Q9UNQ0 whole entry): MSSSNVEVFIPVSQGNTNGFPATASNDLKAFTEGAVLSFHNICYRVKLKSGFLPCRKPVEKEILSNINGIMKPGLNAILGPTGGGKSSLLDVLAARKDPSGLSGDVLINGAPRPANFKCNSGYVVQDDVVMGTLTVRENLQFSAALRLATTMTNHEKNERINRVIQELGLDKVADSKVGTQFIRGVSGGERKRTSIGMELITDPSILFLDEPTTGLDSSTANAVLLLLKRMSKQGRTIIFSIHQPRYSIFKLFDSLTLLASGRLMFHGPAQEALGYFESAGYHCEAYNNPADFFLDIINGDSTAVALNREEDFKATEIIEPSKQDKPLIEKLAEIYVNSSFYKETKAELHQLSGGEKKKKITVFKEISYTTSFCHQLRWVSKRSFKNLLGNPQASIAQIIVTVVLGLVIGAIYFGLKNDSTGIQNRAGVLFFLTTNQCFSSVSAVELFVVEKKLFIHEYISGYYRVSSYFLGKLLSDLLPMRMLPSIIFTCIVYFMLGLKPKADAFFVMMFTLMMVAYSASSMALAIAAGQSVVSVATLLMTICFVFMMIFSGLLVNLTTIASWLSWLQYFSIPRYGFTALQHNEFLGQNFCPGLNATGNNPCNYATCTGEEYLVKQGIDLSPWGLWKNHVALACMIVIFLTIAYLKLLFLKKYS
# Summary of the method: (§2)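 Cells were seeded at 5000/well for 24 h, then given colchicine, etoposide, mitoxantrone or topotecan ± non-toxic modulator (0.5–3.0 μM) for 72 h, with DMSO up to 0.5%. IC50 came from fitted curves (mean ± SD, three experiments). Fold-reversal = IC50 without modulator ÷ IC50 with modulator.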
# [3] = target: T1, Broad substrate specificity ATP-binding cassette transporter ABCG2; assay: Reversal of ABCG2 (unknown origin)-mediated multidrug resistance in human S1-M1-80 cells assessed as fold-change in mitoxantrone IC50 at 0.5 uM after 72 hrs by MTT assay relative to mitoxantrone IC50; type: cell-based; conditions: s1-m1-80, 72 h
# Summary of the method: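 Cells held drug-free 7 days, seeded at 5000 per well for 24 h, then exposed 72 h to mitoxantrone or topotecan dilutions with DMSO (≤0.5%), LCA 0.5–3.0 μM, or Ko143 1.0 μM. Viability was read by MTT. IC50 came from fitted dose-response curves of three independent experiments. Fold-reversal = IC50 without modulator divided by IC50 with modulator.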
# [4] = tested on: S1; assay: Effect on mitoxantrone-induced cytotoxicity against human S1 cells assessed as fold change in mitoxantrone IC50 at 3 uM after 72 hrs by MTT assay relative to mitoxantrone IC50; type: functional
# Summary of the method: (§3)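 Parental S1 colon and H460 lung cancer cells were exposed for 72 h to a mitoxantrone or topotecan concentration series, with or without modulator at 0.5–3.0 μM, and read by MTT. Fold-reversal is IC50 without modulator divided by IC50 with modulator, taken from dose-response curves of three independent experiments.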
# [5] = tested on: S1; assay: Induction of apoptosis in human S1 cells assessed as late apoptotic cells at 10 uM incubated for 48 hrs by annexin V/propidium iodide staining based flow cytometry (reference value: 3.6%); type: functional
# Summary of the method: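 S1 cells were exposed for 48 h to DMSO, 10 μM compound, 5 μM topotecan, or 5 μM topotecan plus 10 μM compound. They were then stained with 1.25 μg/mL annexin V–FITC and 0.1 mg/mL PI for 15 min at room temperature. 10000 cells per sample were analysed by flow cytometry; three independent experiments.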
# [6] = target: T1, Broad substrate specificity ATP-binding cassette transporter ABCG2; assay: Reversal of human ABCG2-mediated multidrug resistance in HEK293/R482 cells assessed as fold change in mitoxantrone IC50 at 3 uM after 72 hrs by CCK8 assay relative to mitoxantrone IC50; type: cell-based; summary of the method: as §2
# [7] = tested on: HEK293; assay: Effect on etoposide-induced cytotoxicity against HEK293 cells assessed as fold change in etoposide IC50 at 3 uM after 72 hrs by CCK8 assay relative to etoposide IC50; type: cell-based; conditions: human, hek293, 72 h
# Summary of the method: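 Reversal assay in parental pcDNA-HEK293 and transfected HEK293 lines (ABCB1 for colchicine, ABCC1 for etoposide, ABCG2 for mitoxantrone/topotecan). Substrate drug series was given with or without nontoxic modulator (0.5, 1.0, 2.0 or 3.0 μM) for 72 h, with a CCK-8 read-out. Fold-reversal is substrate IC50 without modulator divided by IC50 with modulator. Three independent experiments.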
# [8] = tested on: NCI-H460; assay: Effect on mitoxantrone-induced cytotoxicity against human H460 cells assessed as change in mitoxantrone IC50 at 3 uM after 72 hrs by MTT assay relative to mitoxantrone IC50; type: functional; summary of the method: as §3
# [9] = tested on: S1-M1-80; assay: Cytotoxicity against human S1-M1-80 cells harboring ABCG2 (unknown origin) after 72 hrs by MTT assay; type: functional, cell-based; conditions: S1-M1-80, 72 h; summary of the method: as §1
# [10] = species: Homo sapiens; assay: Downregulation of ABCG2 expression in human NCI-H460/MX20 cells at 0.5 to 3 uM incubated for 72 hrs by Western blot analysis; type: functional, cell-based
# Summary of the method: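 S1-M1–80 and H460-MX20 cells were treated with 0.5–3.0 μM or DMSO vehicle for 72 h, then run on SDS-PAGE and immunoblotted with BXP-21 (1:15000) for ABCG2. α-Tubulin (1:100000) served as loading control, with HRP goat anti-mouse secondary. Bands were quantified as mean ± SEM of three independent experiments.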
# [11] = tested on: S1; assay: Induction of apoptosis in human S1 cells assessed as viable cells at 10 uM incubated for 48 hrs by annexin V/propidium iodide staining based flow cytometry (reference value: 94.1%); type: functional; conditions: S1, 48 h, read-out: Activity
# [12] = tested on: S1; assay: Induction of pheophorbide A accumulation in human S1 cells at 20 uM incubated for 1 hr by FACScan flow cytometry; type: functional, cell-based
# Summary of the method: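 Cells held drug-free 7 days. 3 × 10^5 cells were suspended in IMDM with 5% FCS and loaded with pheophorbide A (ex 395/em 670 nm) for 1 h, with or without LCA (20 μM for single-concentration accumulation) or Ko143 3 μM as reference. Read immediately by flow cytometry. Efflux inhibition was run over a concentration range; mean ± SD of three experiments.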
# [13] = target: T2, Multidrug resistance-associated protein 1 (Homo sapiens, UniProt P33527); assay: Reversal of human ABCC1-mediated multidrug resistance in HEK293/MRP1 cells assessed as fold-change in etoposide IC50 at 0.5 uM after 72 hrs by CCK8 relative to etoposide IC50; type: cell-based; summary of the method: as §2
# T2 sequence (P33527 whole entry): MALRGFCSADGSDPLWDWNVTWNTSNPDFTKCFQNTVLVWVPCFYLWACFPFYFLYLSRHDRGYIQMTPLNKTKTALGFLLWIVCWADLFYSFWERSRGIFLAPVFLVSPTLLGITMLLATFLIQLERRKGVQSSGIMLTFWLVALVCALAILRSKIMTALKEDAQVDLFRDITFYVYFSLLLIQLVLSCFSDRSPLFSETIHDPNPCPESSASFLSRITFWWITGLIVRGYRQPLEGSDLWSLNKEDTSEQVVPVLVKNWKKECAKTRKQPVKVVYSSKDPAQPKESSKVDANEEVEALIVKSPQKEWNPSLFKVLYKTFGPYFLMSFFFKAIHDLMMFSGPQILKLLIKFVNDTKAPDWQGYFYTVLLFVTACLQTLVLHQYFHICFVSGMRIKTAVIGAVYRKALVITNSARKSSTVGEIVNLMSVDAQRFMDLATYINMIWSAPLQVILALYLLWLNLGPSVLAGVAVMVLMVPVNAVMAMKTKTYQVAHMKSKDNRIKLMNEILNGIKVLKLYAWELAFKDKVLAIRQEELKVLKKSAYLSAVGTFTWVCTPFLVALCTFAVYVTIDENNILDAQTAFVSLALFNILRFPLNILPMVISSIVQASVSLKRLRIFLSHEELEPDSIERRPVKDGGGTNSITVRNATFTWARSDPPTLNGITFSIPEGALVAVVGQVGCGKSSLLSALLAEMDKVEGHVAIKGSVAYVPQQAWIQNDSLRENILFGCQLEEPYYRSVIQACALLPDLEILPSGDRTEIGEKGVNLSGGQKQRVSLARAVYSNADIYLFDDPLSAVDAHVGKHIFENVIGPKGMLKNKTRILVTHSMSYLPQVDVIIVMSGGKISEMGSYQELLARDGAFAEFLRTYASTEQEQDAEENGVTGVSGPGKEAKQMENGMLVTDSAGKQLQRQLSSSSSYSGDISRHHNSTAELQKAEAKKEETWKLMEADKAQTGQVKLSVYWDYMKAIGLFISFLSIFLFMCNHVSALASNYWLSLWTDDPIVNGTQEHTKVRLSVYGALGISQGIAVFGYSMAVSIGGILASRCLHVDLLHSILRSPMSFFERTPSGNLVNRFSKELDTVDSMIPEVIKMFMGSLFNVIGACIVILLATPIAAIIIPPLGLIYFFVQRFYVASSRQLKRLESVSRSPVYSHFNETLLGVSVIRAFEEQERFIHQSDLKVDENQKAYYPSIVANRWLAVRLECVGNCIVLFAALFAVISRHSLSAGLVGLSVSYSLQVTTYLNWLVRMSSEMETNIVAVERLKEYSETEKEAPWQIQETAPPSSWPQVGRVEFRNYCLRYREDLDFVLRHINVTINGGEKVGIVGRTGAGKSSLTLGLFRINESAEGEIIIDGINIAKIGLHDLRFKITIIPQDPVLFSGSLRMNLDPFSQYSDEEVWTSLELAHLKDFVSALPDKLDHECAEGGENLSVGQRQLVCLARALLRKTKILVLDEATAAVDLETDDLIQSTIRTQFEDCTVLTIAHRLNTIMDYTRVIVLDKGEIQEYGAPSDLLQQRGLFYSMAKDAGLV
# [14] = target: T2, Multidrug resistance-associated protein 1; assay: Reversal of human ABCC1-mediated multidrug resistance in HEK293/MRP1 cells assessed as fold-change in etoposide IC50 at 3 uM after 72 hrs by CCK8 relative to etoposide IC50; type: cell-based; summary of the method: as §2
smiles,measurement,setting,value
C=CC(C)(C)c1cc(/C=C/C(=O)c2ccc(O)cc2)c(OC)cc1O [LICOAGROCHACONE A],IC50,[1],10 to 50 µM
same,Activity,[2],Dose-dependent effect
same,fold change (FC),[3],1.9
same,fold change (FC),[4],1
same,Activity,[5],2.7%
same,fold change (FC),[6],8.1
same,fold change (FC),[7],0.8
same,fold change (FC),[8],1.1
same,IC50,[9],10 to 50 µM
same,Activity,[10],inactive
same,viability at 10 µM,[11],95.4%
same,Activity,[12],inactive
same,fold change (FC),[13],1.2
same,fold change (FC),[14],1.1
